# Source: ChEMBL document CHEMBL1152649, “Synthesis, cytotoxicity and human telomerase inhibition activities of a series of 1,2-heteroannelated anthraquinones and anthra[1,2-d]imidazole-6,11-dione homologues” (2009)
# The source made the active and inactive calls. The rule behind the calls is not given here.
# Experiments:
# [1] = target: Telomerase reverse transcriptase (Homo sapiens) (UniProt O14746); experiment: Inhibition of telomerase in human H1299 cells up to 100 uM by TRAP assay; type: cell-based
# Telomerase reverse transcriptase (Homo sapiens), sequence (O14746 whole entry): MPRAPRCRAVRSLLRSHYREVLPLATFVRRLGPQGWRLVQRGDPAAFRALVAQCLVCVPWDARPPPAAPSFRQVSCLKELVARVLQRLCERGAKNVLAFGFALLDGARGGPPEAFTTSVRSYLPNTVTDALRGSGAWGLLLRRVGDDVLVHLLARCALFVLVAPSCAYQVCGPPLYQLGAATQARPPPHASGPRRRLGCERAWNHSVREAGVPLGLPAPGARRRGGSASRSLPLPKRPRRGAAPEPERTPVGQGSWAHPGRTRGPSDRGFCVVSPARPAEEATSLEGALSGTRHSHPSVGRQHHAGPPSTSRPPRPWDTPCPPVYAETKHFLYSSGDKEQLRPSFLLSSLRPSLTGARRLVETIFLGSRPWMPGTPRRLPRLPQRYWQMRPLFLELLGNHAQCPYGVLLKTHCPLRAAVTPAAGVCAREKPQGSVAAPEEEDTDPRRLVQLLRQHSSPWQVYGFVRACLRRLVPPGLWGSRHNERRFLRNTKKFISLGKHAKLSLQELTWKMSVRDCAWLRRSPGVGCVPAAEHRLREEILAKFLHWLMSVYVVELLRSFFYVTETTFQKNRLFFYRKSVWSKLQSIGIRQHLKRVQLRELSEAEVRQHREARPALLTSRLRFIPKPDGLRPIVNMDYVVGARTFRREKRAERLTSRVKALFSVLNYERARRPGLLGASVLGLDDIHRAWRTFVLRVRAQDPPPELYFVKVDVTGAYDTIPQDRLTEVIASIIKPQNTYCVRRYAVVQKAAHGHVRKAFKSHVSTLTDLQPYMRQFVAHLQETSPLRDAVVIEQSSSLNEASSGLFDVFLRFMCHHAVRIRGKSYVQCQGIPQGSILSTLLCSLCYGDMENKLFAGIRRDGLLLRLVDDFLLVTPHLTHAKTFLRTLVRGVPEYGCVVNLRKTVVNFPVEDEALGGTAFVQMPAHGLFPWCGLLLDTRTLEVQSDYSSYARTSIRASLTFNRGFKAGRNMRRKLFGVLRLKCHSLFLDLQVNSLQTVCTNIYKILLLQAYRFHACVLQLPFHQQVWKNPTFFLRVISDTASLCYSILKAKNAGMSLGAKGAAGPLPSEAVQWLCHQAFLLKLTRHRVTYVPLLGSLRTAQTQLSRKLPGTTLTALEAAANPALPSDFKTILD
# Outline: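 PCR-based telomeric repeat amplification protocol (TRAP). The telomerase source was total lysate of H1299 lung cancer cells, with protein measured against BSA standards. Controls were extract without inhibitor and RNase A-treated extract.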
# [2] = target: Telomerase reverse transcriptase (Homo sapiens) (UniProt O14746); experiment: Inhibition of TERT in human H1299 cells assessed as residual transcriptional activity at 1 uM after 24 hrs by SEAP reporter gene assay; values are per cent of control
# [3] = Cytotoxicity against human H1299 cells at 1 uM after 48 hrs by MTT assay; type: functional; conditions: NCI-H1299, 48 h
# Outline: (§1)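 H1299 non-small cell lung cancer cells were grown in RPMI 1640 with 10% FBS, penicillin and streptomycin at 37 °C under 5% CO2. About 2 × 10³ cells per well were seeded and left 24 h. Compounds were dissolved fresh in DMSO, diluted into complete medium and applied for 48 h. MTT was then added for 4 h at 37 °C, followed by lysis buffer (20% SDS, 50% DMF) for 16 h, and absorbance was read at 550 nm.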
# [4] = target: Telomerase reverse transcriptase (Homo sapiens) (UniProt O14746); experiment: Inhibition of TERT in human H1299 cells assessed as residual transcriptional activity at 10 uM after 24 hrs by SEAP reporter gene assay; values are per cent of control
# [5] = Cytotoxicity against human H1299 cells at 100 uM after 48 hrs by MTT assay; type: functional; conditions: NCI-H1299, 48 h; outline: as §1
# [6] = target: Telomerase reverse transcriptase (Homo sapiens) (UniProt O14746); experiment: Inhibition of TERT in human H1299 cells assessed as residual transcriptional activity at 100 uM after 24 hrs by SEAP reporter gene assay; values are per cent of control
# [7] = Cytotoxicity against human H1299 cells at 10 uM after 48 hrs by MTT assay; type: functional; conditions: NCI-H1299, 48 h; outline: as §1
SMILES,inhibition [1],residual activity [2],viability at 1 µM [3],residual activity [4],viability at 100 µM [5],residual activity [6],viability at 10 µM [7]
O=C1c2ccccc2C(=O)c2c1ccc1nc(CCl)[nH]c21,inactive,94%,80%,81%,26%,5%,79%
CCC(C)c1nc2ccc3c(c2[nH]1)C(=O)c1ccccc1C3=O (stereo unspecified),inactive,67%,77%,58%,43%,11%,83%
CC(C)(C)c1nc2ccc3c(c2[nH]1)C(=O)c1ccccc1C3=O,inactive,88%,83%,87%,56%,29%,81%
CCCCCCCc1nc2ccc3c(c2[nH]1)C(=O)c1ccccc1C3=O,inactive,89%,85%,88%,40%,32%,69%
Cc1nc2ccc3c(c2nc1C)C(=O)c1ccccc1C3=O,inactive,95%,78%,88%,25%,26%,69%
CCCCc1nc2ccc3c(c2[nH]1)C(=O)c1ccccc1C3=O,inactive,91%,85%,84%,20%,36%,70%
CC1(c2ccccc2)Nc2ccc3c(c2N1)C(=O)c1ccccc1C3=O (stereo unspecified),inactive,99%,99%,97%,29%,29%,99%
CC/C=C/c1nc2ccc3c(c2[nH]1)C(=O)c1ccccc1C3=O,inactive,63%,69%,34%,14%,13%,48%
CC(C)c1nc2ccc3c(c2[nH]1)C(=O)c1ccccc1C3=O,inactive,83%,95%,76%,34%,13%,73%
Cc1nc2ccc3c(c2[nH]1)C(=O)c1ccccc1C3=O,inactive,101%,64%,82%,33%,19%,44%
COc1ccc(OC)c(-c2nc3ccc4c(c3[nH]2)C(=O)c2ccccc2C4=O)c1,inactive,77%,91%,76%,13%,41%,39%
O=C1c2ccccc2C(=O)c2c1ccc1nc(-c3ccc([N+](=O)[O-])cc3)[nH]c21,inactive,85%,84%,62%,33%,6%,52%
O=C1c2ccccc2C(=O)c2c1ccc1[nH]c(=S)[nH]c21,inactive,97%,101%,100%,54%,31%,99%
